Assay results collected from several papers.
Protocols differ between the studies behind these lines.

With `C[C@@H]1CC[C@H]2[C@@H](C)C(=O)O[C@@H]3O[C@@]4(C)CC[C@@H]1[C@]32OO4` the IC50 was 8.9 nM (Plasmodium falciparum; parasite growth; DD2; drug-resistant strain, blood stage).
The IC50 of `N.N.[Cl][Pt][Cl]` is reported as 610 nM (RS4-11; cell growth or viability, ATP luminescence; 72 h).
The IC50 of `CCN(CC)CCOc1ccc2c(c1)C(=O)c1cc(OCCN(CC)CC)ccc1-2` is reported as 500 nM (Plasmodium falciparum; parasite growth; K1; drug-resistant strain, blood stage).
With `CC(C)C[C@H](NC(=O)[C@H](CC(C)C)NC(=O)[C@H](CCCCN)NC(=O)[C@H](CCCCN)NC(=O)[C@H](CC(C)C)NC(=O)[C@H](CCC(=O)O)NC(=O)[C@H](CCCCN)NC(=O)[C@H](CCCCN)NC(=O)[C@H](CC(C)C)NC(=O)[C@H](CC(C)C)NC(=O)[C@H](CCCCN)NC(=O)[C@H](CCCCN)NC(=O)[C@H](CC(C)C)NC(=O)[C@@H](N)CC(C)C)C(N)=O` the IC50 was 24600 nM (HCCC9810; cell growth or viability, CCK-8).
`N#Cc1ccc(NC(=N)CC(O)c2cc3c(F)cc(F)cc3c3cc(C(F)(F)F)ccc23)cc1` (stereo not shown) has an IC50 of 24.7 nM (Plasmodium falciparum; parasite growth, ELISA; 3D7; 72 h, blood stage).
`CC(C)C[C@H](NC(=O)[C@H](CC(C)C)NC(=O)[C@H](CCCCN)NC(=O)[C@H](CCCCN)NC(=O)[C@H](CC(C)C)NC(=O)[C@H](CC(C)C)NC(=O)[C@H](CCCCN)NC(=O)[C@H](CCCCN)NC(=O)[C@H](CC(C)C)NC(=O)[C@H](CC(C)C)NC(=O)[C@H](CCCCN)NC(=O)[C@H](CCCCN)NC(=O)[C@H](CC(C)C)NC(=O)[C@@H](N)CCC(=O)O)C(N)=O` gave an IC50 of 8870 nM (HCCC9810; cell growth or viability, CCK-8).
`Cc1cccc(F)c1NC(=N)CC(O)c1cc2c(F)cc(F)cc2c2cc(C(F)(F)F)ccc12` (stereo not shown) has an IC50 of 13.2 nM (Plasmodium falciparum; parasite growth, ELISA; 3D7; 72 h, blood stage).
`COc1ccc2cc1Oc1ccc(cc1)C[C@H]1c3c(cc4c(c3Oc3cc5c(cc3OC)CCN(C)[C@@H]5C2)OCO4)CCN1C` gave an IC50 of 136 nM (Plasmodium falciparum; parasite growth; DD2; drug-resistant strain, blood stage).
The IC50 of `N=C(CC(O)c1cc2c(F)cc(F)cc2c2cc(C(F)(F)F)ccc12)Nc1cccc(F)c1` (stereo not shown) is reported as 2.1 nM (Plasmodium falciparum; parasite growth, ELISA; 3D7; 72 h, blood stage).
The EC50 of `CCN1CCN(Cc2ccc(Nc3nc4ccc(Oc5ccnc(NC(=O)C6CCN(C)CC6)c5)cc4n3C)cc2C(F)(F)F)CC1` is reported as 210 nM (Plasmodium falciparum; parasite growth, SYBR Green; 3D7; blood stage).
